Source: ChEMBL document CHEMBL4261538, “Synthesis and molecular docking studies of xanthone attached amino acids as potential antimicrobial and anti-inflammatory agents” (Medchemcomm, 2017)
Converted amounts (≈) assume the structure as drawn.

What was measured:
Bacillus subtilis [1] = assay: Antibacterial activity against Bacillus subtilis at 75 ug/ml incubated for 24 hrs by agar well diffusion method; assay type: functional; conditions: read-out: DIZ
Summary of the method: (§1)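 Bacteria grown in nutrient broth at 37 °C for 24 h, then subcultured at room temperature. Compounds dissolved in DMSO at 5 mg mL⁻¹ and 5–20 µL added to 6 mm wells, giving 25, 50, 75, 100 µg per well. Gentamicin was the positive control and DMSO the negative control. Plates held at 37 °C for 24 h, then inhibition zone diameter (mm) measured. Values are means of three determinations.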

Fusarium oxysporum [2] = assay: Antifungal activity against Fusarium oxysporum at 50 ug/ml incubated for 48 hrs by agar well diffusion method; assay type: functional; conditions: read-out: DIZ
Summary of the method: (§2)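 Compounds dissolved in DMSO at 5 mg mL⁻¹ and 5–20 µL added to 6 mm wells, giving 25, 50, 75, 100 µg per well. Bavistin was the positive control and DMSO the negative control. Plates incubated at 28 °C for 48 h, then inhibition zone diameter (mm) measured. Values are means of three determinations.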

Fusarium oxysporum [3] = assay: Antifungal activity against Fusarium oxysporum incubated for 48 to 72 hrs by microdilution method; assay type: functional
Summary of the method: (§3)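 Sabouraud agar plates inoculated with fungal suspension at 10⁵ CFU mL⁻¹ plus serially diluted compounds and bavistin reference, both in DMSO. Incubated at 25 °C for 48–72 h. MIC is the lowest concentration completely inhibiting growth. Values are means of three determinations.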

Aspergillus niger [4] = assay: Antifungal activity against Aspergillus niger at 100 ug/ml incubated for 48 hrs by agar well diffusion method; assay type: functional; conditions: read-out: DIZ; summary of the method: as §2
Klebsiella pneumoniae [5] = assay: Antibacterial activity against Klebsiella pneumoniae at 25 ug/ml incubated for 24 hrs by agar well diffusion method; assay type: functional; conditions: read-out: DIZ; summary of the method: as §1
Staphylococcus aureus [6] = assay: Antibacterial activity against Staphylococcus aureus incubated for 24 hrs by microdilution method; assay type: functional
Candida albicans [7] = assay: Antifungal activity against Candida albicans at 100 ug/ml incubated for 48 hrs by agar well diffusion method; assay type: functional; conditions: read-out: DIZ; summary of the method: as §2
Klebsiella pneumoniae [8] = assay: Antibacterial activity against Klebsiella pneumoniae at 75 ug/ml incubated for 24 hrs by agar well diffusion method; assay type: functional; conditions: read-out: DIZ; summary of the method: as §1
Fusarium oxysporum [9] = assay: Antifungal activity against Fusarium oxysporum at 75 ug/ml incubated for 48 hrs by agar well diffusion method; assay type: functional; conditions: read-out: DIZ; summary of the method: as §2
Klebsiella pneumoniae [10] = assay: Antibacterial activity against Klebsiella pneumoniae at 100 ug/ml incubated for 24 hrs by agar well diffusion method; assay type: functional; conditions: read-out: DIZ; summary of the method: as §1
Staphylococcus aureus [11] = assay: Antibacterial activity against Staphylococcus aureus at 75 ug/ml incubated for 24 hrs by agar well diffusion method; assay type: functional; conditions: read-out: DIZ; summary of the method: as §1
Escherichia coli [12] = assay: Antibacterial activity against Escherichia coli at 50 ug/ml incubated for 24 hrs by agar well diffusion method; assay type: functional; conditions: read-out: DIZ; summary of the method: as §1
Staphylococcus aureus [13] = assay: Antibacterial activity against Staphylococcus aureus at 50 ug/ml incubated for 24 hrs by agar well diffusion method; assay type: functional; conditions: read-out: DIZ; summary of the method: as §1
Escherichia coli [14] = assay: Antibacterial activity against Escherichia coli at 25 ug/ml incubated for 24 hrs by agar well diffusion method; assay type: functional; conditions: read-out: DIZ; summary of the method: as §1
Bacillus subtilis [15] = assay: Antibacterial activity against Bacillus subtilis at 25 ug/ml incubated for 24 hrs by agar well diffusion method; assay type: functional; conditions: read-out: DIZ; summary of the method: as §1
Erythrocyte = assay: Anti-inflammatory activity in human RBC assessed as inhibition of hypotonic solution-induced hemolysis after 10 mins by spectrophotometric method; assay type: functional, cell-based
Summary of the method: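 Human blood (heparinized) washed with 0.9% saline, packed cells made into a 40% v/v stock in isotonic phosphate buffer (154 mM NaCl, 10 mM sodium phosphate, pH 7.4). Stock RBC mixed with hypotonic buffer (50 mM NaCl, 10 mM phosphate, pH 7.4) plus sample at 20–100 µg mL⁻¹.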

Aspergillus niger [16] = assay: Antifungal activity against Aspergillus niger at 50 ug/ml incubated for 48 hrs by agar well diffusion method; assay type: functional; conditions: read-out: DIZ; summary of the method: as §2
Fusarium oxysporum [17] = assay: Antifungal activity against Fusarium oxysporum at 25 ug/ml incubated for 48 hrs by agar well diffusion method; assay type: functional; conditions: read-out: DIZ; summary of the method: as §2
Candida albicans [18] = assay: Antifungal activity against Candida albicans at 75 ug/ml incubated for 48 hrs by agar well diffusion method; assay type: functional; conditions: read-out: DIZ; summary of the method: as §2
Escherichia coli [19] = assay: Antibacterial activity against Escherichia coli at 75 ug/ml incubated for 24 hrs by agar well diffusion method; assay type: functional; conditions: read-out: DIZ; summary of the method: as §1
Bacillus subtilis [20] = assay: Antibacterial activity against Bacillus subtilis at 50 ug/ml incubated for 24 hrs by agar well diffusion method; assay type: functional; conditions: read-out: DIZ; summary of the method: as §1
Escherichia coli [21] = assay: Antibacterial activity against Escherichia coli at 100 ug/ml incubated for 24 hrs by agar well diffusion method; assay type: functional; conditions: read-out: DIZ; summary of the method: as §1
Aspergillus niger [22] = assay: Antifungal activity against Aspergillus niger at 25 ug/ml incubated for 48 hrs by agar well diffusion method; assay type: functional; conditions: read-out: DIZ; summary of the method: as §2
Klebsiella pneumoniae [23] = assay: Antibacterial activity against Klebsiella pneumoniae incubated for 24 hrs by microdilution method; assay type: functional
Klebsiella pneumoniae [24] = assay: Antibacterial activity against Klebsiella pneumoniae at 50 ug/ml incubated for 24 hrs by agar well diffusion method; assay type: functional; conditions: read-out: DIZ; summary of the method: as §1
Staphylococcus aureus [25] = assay: Antibacterial activity against Staphylococcus aureus at 100 ug/ml incubated for 24 hrs by agar well diffusion method; assay type: functional; conditions: read-out: DIZ; summary of the method: as §1
Fusarium oxysporum [26] = assay: Antifungal activity against Fusarium oxysporum at 100 ug/ml incubated for 48 hrs by agar well diffusion method; assay type: functional; conditions: read-out: DIZ; summary of the method: as §2
Staphylococcus aureus [27] = assay: Induction of cell membrane damage in Staphylococcus aureus assessed as cell content leakage at MIC by spectrophotometric method; assay type: functional, organism-based; conditions: TDE = time-dependent effect
Summary of the method: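 Log-phase S. aureus inoculated into 0.1% sterile peptone water, with an untreated control, and held at 37 °C for 0, 30, 60 and 120 min. 1 mL of broth centrifuged and supernatant OD read at 260 nm to measure released DNA. Run in triplicate, repeated three times.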

Candida albicans [28] = assay: Antifungal activity against Candida albicans at 50 ug/ml incubated for 48 hrs by agar well diffusion method; assay type: functional; conditions: read-out: DIZ; summary of the method: as §2
Candida albicans [29] = assay: Antifungal activity against Candida albicans incubated for 48 to 72 hrs by microdilution method; assay type: functional; summary of the method: as §3
Escherichia coli [30] = assay: Antibacterial activity against Escherichia coli incubated for 24 hrs by microdilution method; assay type: functional
Bacillus subtilis [31] = assay: Antibacterial activity against Bacillus subtilis incubated for 24 hrs by microdilution method; assay type: functional
Candida albicans [32] = assay: Antifungal activity against Candida albicans at 25 ug/ml incubated for 48 hrs by agar well diffusion method; assay type: functional; conditions: read-out: DIZ; summary of the method: as §2
Staphylococcus aureus [33] = assay: Antibacterial activity against Staphylococcus aureus at 25 ug/ml incubated for 24 hrs by agar well diffusion method; assay type: functional; conditions: read-out: DIZ; summary of the method: as §1
Bacillus subtilis [34] = assay: Antibacterial activity against Bacillus subtilis at 100 ug/ml incubated for 24 hrs by agar well diffusion method; assay type: functional; conditions: read-out: DIZ; summary of the method: as §1
Aspergillus niger [35] = assay: Antifungal activity against Aspergillus niger incubated for 48 to 72 hrs by microdilution method; assay type: functional; summary of the method: as §3
Aspergillus niger [36] = assay: Antifungal activity against Aspergillus niger at 75 ug/ml incubated for 48 hrs by agar well diffusion method; assay type: functional; conditions: read-out: DIZ; summary of the method: as §2

CC(C)(C)OC(=O)N[C@@H](Cc1c[nH]c2ccccc12)C(=O)Oc1ccc2c(=O)c3ccccc3oc2c1
zone of inhibition at 75 µg/mL (Bacillus subtilis [1]): 33 mm | zone of inhibition at 50 µg/mL (Fusarium oxysporum [2]): 30 mm | MIC (Fusarium oxysporum [3]): 21 µg/mL (≈ 42.1 µM) | zone of inhibition at 100 µg/mL (Aspergillus niger [4]): 44 mm | zone of inhibition at 25 µg/mL (Klebsiella pneumoniae [5]): 22 mm | MIC (Staphylococcus aureus [6]): 18 µg/mL (≈ 36.1 µM) | zone of inhibition at 100 µg/mL (Candida albicans [7]): 42 mm | zone of inhibition at 75 µg/mL (Klebsiella pneumoniae [8]): 36 mm | zone of inhibition at 75 µg/mL (Fusarium oxysporum [9]): 35 mm | zone of inhibition at 100 µg/mL (Klebsiella pneumoniae [10]): 41 mm | zone of inhibition at 75 µg/mL (Staphylococcus aureus [11]): 35 mm | zone of inhibition at 50 µg/mL (Escherichia coli [12]): 30 mm | zone of inhibition at 50 µg/mL (Staphylococcus aureus [13]): 29 mm | zone of inhibition at 25 µg/mL (Escherichia coli [14]): 24 mm | zone of inhibition at 25 µg/mL (Bacillus subtilis [15]): 23 mm | IC50 (Erythrocyte): 24 µg/mL (≈ 48.1 µM) | zone of inhibition at 50 µg/mL (Aspergillus niger [16]): 31 mm | zone of inhibition at 25 µg/mL (Fusarium oxysporum [17]): 21 mm | zone of inhibition at 75 µg/mL (Candida albicans [18]): 37 mm | zone of inhibition at 75 µg/mL (Escherichia coli [19]): 37 mm | zone of inhibition at 50 µg/mL (Bacillus subtilis [20]): 29 mm | zone of inhibition at 100 µg/mL (Escherichia coli [21]): 41 mm | zone of inhibition at 25 µg/mL (Aspergillus niger [22]): 24 mm | MIC (Klebsiella pneumoniae [23]): 20 µg/mL (≈ 40.1 µM) | zone of inhibition at 50 µg/mL (Klebsiella pneumoniae [24]): 29 mm | zone of inhibition at 100 µg/mL (Staphylococcus aureus [25]): 40 mm | zone of inhibition at 100 µg/mL (Fusarium oxysporum [26]): 40 mm | Activity (Staphylococcus aureus [27]): Tde | zone of inhibition at 50 µg/mL (Candida albicans [28]): 31 mm | MIC (Candida albicans [29]): 19 µg/mL (≈ 38.1 µM) | MIC (Escherichia coli [30]): 16 µg/mL (≈ 32.1 µM) | MIC (Bacillus subtilis [31]): 17 µg/mL (≈ 34.1 µM) | zone of inhibition at 25 µg/mL (Candida albicans [32]): 24 mm | zone of inhibition at 25 µg/mL (Staphylococcus aureus [33]): 22 mm | zone of inhibition at 100 µg/mL (Bacillus subtilis [34]): 39 mm | MIC (Aspergillus niger [35]): 20 µg/mL (≈ 40.1 µM) | zone of inhibition at 75 µg/mL (Aspergillus niger [36]): 36 mm

CC(C)(C)OC(=O)N[C@@H](Cc1ccc(O)cc1)C(=O)Oc1ccc2c(=O)c3ccccc3oc2c1
zone of inhibition at 75 µg/mL (Bacillus subtilis [1]): 35 mm | zone of inhibition at 50 µg/mL (Fusarium oxysporum [2]): 29 mm | MIC (Fusarium oxysporum [3]): 22 µg/mL (≈ 46.3 µM) | zone of inhibition at 100 µg/mL (Aspergillus niger [4]): 41 mm | zone of inhibition at 25 µg/mL (Klebsiella pneumoniae [5]): 18 mm | MIC (Staphylococcus aureus [6]): 21 µg/mL (≈ 44.2 µM) | zone of inhibition at 100 µg/mL (Candida albicans [7]): 37 mm | zone of inhibition at 75 µg/mL (Klebsiella pneumoniae [8]): 30 mm | zone of inhibition at 75 µg/mL (Fusarium oxysporum [9]): 36 mm | zone of inhibition at 100 µg/mL (Klebsiella pneumoniae [10]): 34 mm | zone of inhibition at 75 µg/mL (Staphylococcus aureus [11]): 32 mm | zone of inhibition at 50 µg/mL (Escherichia coli [12]): 27 mm | zone of inhibition at 50 µg/mL (Staphylococcus aureus [13]): 26 mm | zone of inhibition at 25 µg/mL (Escherichia coli [14]): 20 mm | zone of inhibition at 25 µg/mL (Bacillus subtilis [15]): 20 mm | IC50 (Erythrocyte): 32 µg/mL (≈ 67.3 µM) | zone of inhibition at 50 µg/mL (Aspergillus niger [16]): 30 mm | zone of inhibition at 25 µg/mL (Fusarium oxysporum [17]): 22 mm | zone of inhibition at 75 µg/mL (Candida albicans [18]): 34 mm | zone of inhibition at 75 µg/mL (Escherichia coli [19]): 33 mm | zone of inhibition at 50 µg/mL (Bacillus subtilis [20]): 28 mm | zone of inhibition at 100 µg/mL (Escherichia coli [21]): 36 mm | zone of inhibition at 25 µg/mL (Aspergillus niger [22]): 22 mm | MIC (Klebsiella pneumoniae [23]): 24 µg/mL (≈ 50.5 µM) | zone of inhibition at 50 µg/mL (Klebsiella pneumoniae [24]): 24 mm | zone of inhibition at 100 µg/mL (Staphylococcus aureus [25]): 36 mm | zone of inhibition at 100 µg/mL (Fusarium oxysporum [26]): 42 mm | Activity (Staphylococcus aureus [27]): Tde | zone of inhibition at 50 µg/mL (Candida albicans [28]): 29 mm | MIC (Candida albicans [29]): 24 µg/mL (≈ 50.5 µM) | MIC (Escherichia coli [30]): 19 µg/mL (≈ 40 µM) | MIC (Bacillus subtilis [31]): 20 µg/mL (≈ 42.1 µM) | zone of inhibition at 25 µg/mL (Candida albicans [32]): 20 mm | zone of inhibition at 25 µg/mL (Staphylococcus aureus [33]): 20 mm | zone of inhibition at 100 µg/mL (Bacillus subtilis [34]): 37 mm | MIC (Aspergillus niger [35]): 22 µg/mL (≈ 46.3 µM) | zone of inhibition at 75 µg/mL (Aspergillus niger [36]): 37 mm
